Experimental data reported in ChEMBL document CHEMBL3046095, “Synthesis and antiviral activities of amide derivatives containing the alpha-aminophosphonate moiety” (J Agric Food Chem, 2008).
Converted amounts (≈) assume the structure as drawn.

These compounds were tested on Tobacco mosaic virus (assay: Antiviral activity against Tobacco mosaic virus (TMV) pre-treated with compound for 30 min followed by inoculation on left side of Nicotiana tabacum leaves assessed as virus inactivation effect measured 3 to 4 days post viral infection).
Type: functional, organism-based
Procedure, shortened: (§1)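 Inactivation assay on N. tabacum leaves, with a solvent–virus mixture inoculated as control. Local lesion numbers were recorded 3–4 d after inoculation, three repetitions per compound. Inhibition % was derived from mean lesion counts relative to control.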

Row | Structure (SMILES) | EC50
1 | CCOP(=O)(OCC)C(NC(=O)/C=C/c1ccccc1)c1ccccc1 (centres undefined) [(E)-DIETHYL CINNAMAMIDO(PHENYL)METHYLPHOSPHONATE] | 65.2 µg/mL (≈ 175 µM)
2 | CCOP(=O)(OCC)C(NC(=O)c1ccccc1Cl)c1ccccc1 (centres undefined) [DIETHYL(2-CHLOROBENZAMIDO)(PHENYL)METHYLPHOSPHONATE] | 60 µg/mL (≈ 157 µM)
3 | CCOP(=O)(OCC)C(NC(=O)c1ccccc1F)c1ccccc1 (centres undefined) [DIETHYL(2-FLUOROBENZAMIDO)(PHENYL)METHYLPHOSPHONATE] | 119 µg/mL (≈ 326 µM)
4 | CCOP(=O)(OCC)C(NC(=O)c1ccc(F)cc1)c1ccccc1 (centres undefined) [DIETHYL(4-FLUOROBENZAMIDO)(PHENYL)METHYLPHOSPHONATE] | 54.8 µg/mL (≈ 150 µM)
5 | CCCOP(=O)(OCCC)C(NC(=O)c1ccccc1)c1ccccc1 (centres undefined) [DIPROPYL BENZAMIDO(PHENYL)METHYLPHOSPHONATE] | 279 µg/mL (≈ 743 µM)

The compounds below were run on Tobacco mosaic virus (assay: Antiviral activity against Tobacco mosaic virus (TMV) pre-treated with 62.5 ug/mL compound for 30 min followed by inoculation on left side of Nicotiana tabacum leaves assessed as virus inactivation effect measured 3 to 4 days post viral infection).
Type: functional
Procedure, shortened: as §1

Row | Structure (SMILES) | Activity
6 | CCOP(=O)(OCC)C(NC(=O)/C=C/c1ccccc1)c1ccccc1 (centres undefined) [(E)-DIETHYL CINNAMAMIDO(PHENYL)METHYLPHOSPHONATE] | 49.1%
7 | CCOP(=O)(OCC)C(NC(=O)c1ccccc1Cl)c1ccccc1 (centres undefined) [DIETHYL(2-CHLOROBENZAMIDO)(PHENYL)METHYLPHOSPHONATE] | 59%
8 | CCOP(=O)(OCC)C(NC(=O)c1ccccc1F)c1ccccc1 (centres undefined) [DIETHYL(2-FLUOROBENZAMIDO)(PHENYL)METHYLPHOSPHONATE] | 36.7%
9 | CCOP(=O)(OCC)C(NC(=O)c1ccc(F)cc1)c1ccccc1 (centres undefined) [DIETHYL(4-FLUOROBENZAMIDO)(PHENYL)METHYLPHOSPHONATE] | 70%
10 | CCCOP(=O)(OCCC)C(NC(=O)c1ccccc1)c1ccccc1 (centres undefined) [DIPROPYL BENZAMIDO(PHENYL)METHYLPHOSPHONATE] | 10%

What follows are compounds tested on Tobacco mosaic virus (assay: Antiviral activity against Tobacco mosaic virus (TMV) pre-treated with 125 ug/mL compound for 30 min followed by inoculation on left side of Nicotiana tabacum leaves assessed as virus inactivation effect measured 3 to 4 days post viral infection).
Type: functional
Procedure, shortened: as §1

Row | Structure (SMILES) | Activity
11 | CCOP(=O)(OCC)C(NC(=O)/C=C/c1ccccc1)c1ccccc1 (centres undefined) [(E)-DIETHYL CINNAMAMIDO(PHENYL)METHYLPHOSPHONATE] | 61.2%
12 | CCOP(=O)(OCC)C(NC(=O)c1ccccc1Cl)c1ccccc1 (centres undefined) [DIETHYL(2-CHLOROBENZAMIDO)(PHENYL)METHYLPHOSPHONATE] | 60.9%
13 | CCOP(=O)(OCC)C(NC(=O)c1ccccc1F)c1ccccc1 (centres undefined) [DIETHYL(2-FLUOROBENZAMIDO)(PHENYL)METHYLPHOSPHONATE] | 47.2%
14 | CCOP(=O)(OCC)C(NC(=O)c1ccc(F)cc1)c1ccccc1 (centres undefined) [DIETHYL(4-FLUOROBENZAMIDO)(PHENYL)METHYLPHOSPHONATE] | 76.1%
15 | CCCOP(=O)(OCCC)C(NC(=O)c1ccccc1)c1ccccc1 (centres undefined) [DIPROPYL BENZAMIDO(PHENYL)METHYLPHOSPHONATE] | 23%

These compounds were tested on Tobacco mosaic virus (assay: Antiviral activity against Tobacco mosaic virus (TMV) pre-treated with 250 ug/mL compound for 30 min followed by inoculation on left side of Nicotiana tabacum leaves assessed as virus inactivation effect measured 3 to 4 days post viral infection).
Type: functional
Procedure, shortened: as §1

Row | Structure (SMILES) | Activity
16 | CCOP(=O)(OCC)C(NC(=O)/C=C/c1ccccc1)c1ccccc1 (centres undefined) [(E)-DIETHYL CINNAMAMIDO(PHENYL)METHYLPHOSPHONATE] | 79.9%
17 | CCOP(=O)(OCC)C(NC(=O)c1ccccc1Cl)c1ccccc1 (centres undefined) [DIETHYL(2-CHLOROBENZAMIDO)(PHENYL)METHYLPHOSPHONATE] | 82.2%
18 | CCOP(=O)(OCC)C(NC(=O)c1ccccc1F)c1ccccc1 (centres undefined) [DIETHYL(2-FLUOROBENZAMIDO)(PHENYL)METHYLPHOSPHONATE] | 70.9%
19 | CCOP(=O)(OCC)C(NC(=O)c1ccc(F)cc1)c1ccccc1 (centres undefined) [DIETHYL(4-FLUOROBENZAMIDO)(PHENYL)METHYLPHOSPHONATE] | 100%
20 | CCCOP(=O)(OCCC)C(NC(=O)c1ccccc1)c1ccccc1 (centres undefined) [DIPROPYL BENZAMIDO(PHENYL)METHYLPHOSPHONATE] | 51%

These compounds were tested on Tobacco mosaic virus (assay: Antiviral activity against Tobacco mosaic virus (TMV) inoculated on whole Nicotiana tabacum leaves followed by smearing with compound solution on left side of leaves assessed as viral infection curative effect measured 3 to 4 days post viral infection).
Type: functional, organism-based
Procedure, shortened: (§2)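 Whole same-age growing N. tabacum leaves were dip-inoculated with TMV at 6 × 10^-3 mg/mL, then washed with water and dried. Compound solution was smeared on left half, solvent on right half as control. Local lesions were counted 3–4 d after inoculation, three repetitions per compound. Inhibition % = (control mean lesions − treated mean lesions)/control mean lesions × 100.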

Row | Structure (SMILES) | EC50
21 | CCOP(=O)(OCC)C(NC(=O)/C=C/c1ccccc1)c1ccccc1 (centres undefined) [(E)-DIETHYL CINNAMAMIDO(PHENYL)METHYLPHOSPHONATE] | 439 µg/mL (≈ 1180 µM)
22 | CCOP(=O)(OCC)C(NC(=O)c1ccccc1F)c1ccccc1 (centres undefined) [DIETHYL(2-FLUOROBENZAMIDO)(PHENYL)METHYLPHOSPHONATE] | 256 µg/mL (≈ 700 µM)
23 | CCCOP(=O)(OCCC)C(NC(=O)c1ccccc1)c1ccccc1 (centres undefined) [DIPROPYL BENZAMIDO(PHENYL)METHYLPHOSPHONATE] | 560 µg/mL (≈ 1490 µM)

What follows are compounds tested on Tobacco mosaic virus (assay: Antiviral activity against Tobacco mosaic virus (TMV) inoculated on whole Nicotiana tabacum leaves followed by smearing with 125 ug/mL compound solution on left side of leaves assessed as viral infection curative effect measured 3 to 4 days post viral infection).
Type: functional
Procedure, shortened: as §2

Row | Structure (SMILES) | Activity
24 | CCOP(=O)(OCC)C(NC(=O)/C=C/c1ccccc1)c1ccccc1 (centres undefined) [(E)-DIETHYL CINNAMAMIDO(PHENYL)METHYLPHOSPHONATE] | 32.3%
25 | CCOP(=O)(OCC)C(NC(=O)c1ccccc1F)c1ccccc1 (centres undefined) [DIETHYL(2-FLUOROBENZAMIDO)(PHENYL)METHYLPHOSPHONATE] | 34%
26 | CCCOP(=O)(OCCC)C(NC(=O)c1ccccc1)c1ccccc1 (centres undefined) [DIPROPYL BENZAMIDO(PHENYL)METHYLPHOSPHONATE] | 14%

Each compound was assayed on Tobacco mosaic virus (assay: Antiviral activity against Tobacco mosaic virus (TMV) inoculated on whole Nicotiana tabacum leaves followed by smearing with 250 ug/mL compound solution on left side of leaves assessed as viral infection curative effect measured 3 to 4 days post viral infection).
Type: functional
Procedure, shortened: as §2

Row | Structure (SMILES) | Activity
27 | CCOP(=O)(OCC)C(NC(=O)/C=C/c1ccccc1)c1ccccc1 (centres undefined) [(E)-DIETHYL CINNAMAMIDO(PHENYL)METHYLPHOSPHONATE] | 39.9%
28 | CCOP(=O)(OCC)C(NC(=O)c1ccccc1F)c1ccccc1 (centres undefined) [DIETHYL(2-FLUOROBENZAMIDO)(PHENYL)METHYLPHOSPHONATE] | 49%
29 | CCCOP(=O)(OCCC)C(NC(=O)c1ccccc1)c1ccccc1 (centres undefined) [DIPROPYL BENZAMIDO(PHENYL)METHYLPHOSPHONATE] | 23.9%

These compounds were tested on Tobacco mosaic virus (assay: Antiviral activity against Tobacco mosaic virus (TMV) inoculated on whole Nicotiana tabacum leaves followed by smearing with 500 ug/mL compound solution on left side of leaves assessed as viral infection curative effect measured 3 to 4 days post viral infection).
Type: functional
Procedure, shortened: as §2

Row | Structure (SMILES) | Activity
30 | CCOP(=O)(OCC)C(NC(=O)/C=C/c1ccccc1)c1ccccc1 (centres undefined) [(E)-DIETHYL CINNAMAMIDO(PHENYL)METHYLPHOSPHONATE] | 50%
31 | CCOP(=O)(OCC)C(NC(=O)c1ccccc1Cl)c1ccccc1 (centres undefined) [DIETHYL(2-CHLOROBENZAMIDO)(PHENYL)METHYLPHOSPHONATE] | 19%
32 | CCOP(=O)(OCC)C(NC(=O)c1ccccc1F)c1ccccc1 (centres undefined) [DIETHYL(2-FLUOROBENZAMIDO)(PHENYL)METHYLPHOSPHONATE] | 53.6%
33 | CCOP(=O)(OCC)C(NC(=O)c1ccc(F)cc1)c1ccccc1 (centres undefined) [DIETHYL(4-FLUOROBENZAMIDO)(PHENYL)METHYLPHOSPHONATE] | 19.2%
34 | CCCOP(=O)(OCCC)C(NC(=O)c1ccccc1)c1ccccc1 (centres undefined) [DIPROPYL BENZAMIDO(PHENYL)METHYLPHOSPHONATE] | 42%

What follows are compounds tested on Tobacco mosaic virus (assay: Antiviral activity against Tobacco mosaic virus (TMV) pre-treated with 500 ug/mL compound for 30 min followed by inoculation on left side of Nicotiana tabacum leaves assessed as virus inactivation effect measured 3 to 4 days post viral infection).
Type: functional
Procedure, shortened: as §1

Row | Structure (SMILES) | Activity
35 | CCOP(=O)(OCC)C(NC(=O)/C=C/c1ccccc1)c1ccccc1 (centres undefined) [(E)-DIETHYL CINNAMAMIDO(PHENYL)METHYLPHOSPHONATE] | 88.2%
36 | CCOP(=O)(OCC)C(NC(=O)c1ccccc1Cl)c1ccccc1 (centres undefined) [DIETHYL(2-CHLOROBENZAMIDO)(PHENYL)METHYLPHOSPHONATE] | 90.6%
37 | CCOP(=O)(OCC)C(NC(=O)c1ccccc1F)c1ccccc1 (centres undefined) [DIETHYL(2-FLUOROBENZAMIDO)(PHENYL)METHYLPHOSPHONATE] | 78%
38 | CCOP(=O)(OCC)C(NC(=O)c1ccc(F)cc1)c1ccccc1 (centres undefined) [DIETHYL(4-FLUOROBENZAMIDO)(PHENYL)METHYLPHOSPHONATE] | 99.1%
39 | CCCOP(=O)(OCCC)C(NC(=O)c1ccccc1)c1ccccc1 (centres undefined) [DIPROPYL BENZAMIDO(PHENYL)METHYLPHOSPHONATE] | 78.9%

The compounds below were run on Tobacco mosaic virus (assay: Antiviral activity against Tobacco mosaic virus (TMV) inoculated on 500 ug/mL compound smeared Nicotiana tabacum leaves assessed as protective effect against viral infection measured 3 to 4 days post viral infection).
Type: functional
Procedure, shortened: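 Half-leaf assay on same-age growing Nicotiana tabacum leaves: compound solution smeared on left half, solvent on right half as control. After 12 h, leaves scattered with silicon carbide were brush-inoculated with TMV at 6 × 10^-3 mg/mL. Local lesions were counted 3–4 d post-inoculation, three repetitions. Inhibition % = (control mean lesions − treated mean lesions)/control mean lesions × 100.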

Row | Structure (SMILES) | Activity
40 | CCOP(=O)(OCC)C(NC(=O)/C=C/c1ccccc1)c1ccccc1 (centres undefined) [(E)-DIETHYL CINNAMAMIDO(PHENYL)METHYLPHOSPHONATE] | 58.7%
41 | CCOP(=O)(OCC)C(NC(=O)c1ccccc1Cl)c1ccccc1 (centres undefined) [DIETHYL(2-CHLOROBENZAMIDO)(PHENYL)METHYLPHOSPHONATE] | 58%
42 | CCOP(=O)(OCC)C(NC(=O)c1ccccc1F)c1ccccc1 (centres undefined) [DIETHYL(2-FLUOROBENZAMIDO)(PHENYL)METHYLPHOSPHONATE] | 42%
43 | CCOP(=O)(OCC)C(NC(=O)c1ccc(F)cc1)c1ccccc1 (centres undefined) [DIETHYL(4-FLUOROBENZAMIDO)(PHENYL)METHYLPHOSPHONATE] | 65.7%
44 | CCCOP(=O)(OCCC)C(NC(=O)c1ccccc1)c1ccccc1 (centres undefined) [DIPROPYL BENZAMIDO(PHENYL)METHYLPHOSPHONATE] | 49.9%
